High-throughput results (PubChem BioAssay)
In the library only some 1.8% were active in any assay of this set; here they are far more common.
CHRM5 PAM = CHRM5 positive allosteric modulation; hit rate 0.3% among 360,000; CHO-K1 hM5, Fluo-8 calcium, ACh EC20 PAM; 0% = ACh EC20, 100% = ACh EC100; activation, % at 3 µM;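 active means activation above the run cutoff, the mean activation of all test compounds plus 3 SD, cut at about 18% in these data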
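Assay system: CHO-K1 hM5 cells / Incubation: Fluo-8 loading 80 min at 37 °C plus 30 min room temperature / Technique: Fluo-8 calcium dye fluorescence, kinetic read / Repeats: single replicate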
CHRM4 antagonist = antagonists of human muscarinic M4 receptor (CHRM4) | P08173 | CHO-hM4 cells, ACh EC80, Fluo-8 calcium fluorescence | inhibition, % at 3 µM | hit rate 0.73% among 360,000;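 active means inhibition above its plate's cutoff, the mean inhibition of sample wells plus 3 SD, cut at about 27% in these data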;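 further: 0% = acetylcholine EC80 with DMSO and 100% = DMSO without agonist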
Target sequence (P08173 whole entry, looked up): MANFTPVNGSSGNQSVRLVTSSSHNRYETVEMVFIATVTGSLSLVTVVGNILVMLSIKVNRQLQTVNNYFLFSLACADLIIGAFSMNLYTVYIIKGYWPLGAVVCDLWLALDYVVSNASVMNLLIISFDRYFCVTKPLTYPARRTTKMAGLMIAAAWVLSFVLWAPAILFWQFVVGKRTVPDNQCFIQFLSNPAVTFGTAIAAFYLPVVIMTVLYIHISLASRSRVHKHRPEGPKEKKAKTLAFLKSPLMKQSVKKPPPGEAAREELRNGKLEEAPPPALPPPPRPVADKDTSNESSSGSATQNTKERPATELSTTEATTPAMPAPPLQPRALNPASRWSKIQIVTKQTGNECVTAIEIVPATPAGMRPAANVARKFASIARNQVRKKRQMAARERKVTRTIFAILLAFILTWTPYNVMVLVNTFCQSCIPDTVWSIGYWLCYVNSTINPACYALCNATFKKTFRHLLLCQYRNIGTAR
CHRM5 agonist = CHRM5 agonism in calcium assay; P08912; CHO-K1 hM5 cells, Fluo-8 calcium fluorescence; 0% DMSO wells, 100% maximal acetylcholine response; activation, % at 3 µM; hit rate 0.19% among 360,000; AID 624037;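 active means activation above the run's mean over test compounds plus 3 SD, cut at about 23% in these data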;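 further: signal is peak over basal fluorescence ratio across the kinetic read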
CHRM4 PAM = potentiates acetylcholine response at human M4 receptor. P08173. CHO-K1 hM4/Gqi5, Fluo-8 calcium fluorescence, ACh EC20; 0% = ACh EC20, 100% = maximal ACh. activation, % at 3 µM. hit rate 0.4% among 360,000;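 active means activation above its plate's cutoff, the mean activation of sample wells plus 3 SD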
M4 ag = CHRM4 agonism in calcium assay. P08173. CHO-K1 hM4/Gqi5, Fluo-8 calcium fluorescence; vehicle 0%, full acetylcholine response 100%. activation, % at 3 µM. hit rate 0.14% among 360,000. AID 624127;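 active means activation above the run mean over all test wells plus 3 SD, cut at about 32% in these data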;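 further: peak over basal fluorescence ratio per well then scaled between controls; 0% = DMSO wells and 100% = acetylcholine at EC100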
CHRM5 antagonist = antagonists of human muscarinic M5 receptor (CHRM5) | CHO-hM5 cells, Fluo-8 calcium fluorescence, ACh EC80 | hit rate 0.59% among 360,000 | AID 624040 | inhibition, % at 3 µM | P08912;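 active means inhibition above a per-plate cutoff, the mean of that plate's test compounds plus 3 SD, cut at about 27% in these data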;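 further: 0% = acetylcholine EC80 with DMSO and 100% = DMSO without agonist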
Active calls of the source: *; ! = a repeat was not active.

SMILES	CHRM5 PAM	CHRM4 antagonist	CHRM5 agonist	CHRM4 PAM	M4 ag	CHRM5 antagonist
COc1ccc(CCNC(=O)c2c(N)n(CCN3CCOCC3)c3nc4ccccc4nc23)cc1OC	-15	18	0	-21	17	34*
C=C(C)CSc1nnc([C@@H](N)Cc2ccccc2)o1	11	1	1	11	1	-2
CN(C)c1ccc(/C=C/[N+](=O)[O-])cc1	-8	11	35*	1	10	55*
O=C(Nc1cccc(C(F)(F)F)c1)OC1CN2CCC1CC2 (centres undefined)	-18	43*	-6	-16	3	70*
CC(C)n1c(=O)c(C=Nc2ccc(F)cc2)c(O)n(Cc2ccco2)c1=O	-8	-4	-1	0	1	2
O=C(COc1ccc(Cl)cc1)NC1CN2CCC1CC2 (centres undefined)	-23	12	-9	-7	1	38*
c1ccc(C2(N3CCCCC3)CCCCC2)cc1	-16	-4	-6	-10	1	5
C[C@H]1OC[C@@H](C[N+](C)(C)C)O1	-12	73*	107*	-19	98*	96*
CN1CCN(c2ccc([N+](=O)[O-])c(Sc3ccccn3)c2)CC1	28*	-14	-16	24	1	-13
N#CC1=C(N)Oc2c(c(=O)oc3ccccc23)C1c1cccnc1 (centres undefined)	20*	0	-3	13	-1	-11
O=C1NC(=O)C(=Cc2ccc(-c3ccc(F)cc3O)o2)C(=O)N1	5	-6	25*	26*	12	16
COC(=O)NC(=C(Cl)Cl)P(=O)(c1ccccc1)c1ccccc1	16	3	2	31*	1	-17
CCCOC(=O)c1ccc(-[n+]2c(-c3ccccc3)cc(-c3ccccc3)cc2-c2ccccc2)cc1	-41	46*	-8	-14	5	31*
CC(=O)Nc1ccc(OC(=O)N2CCCCC2)cc1	1	-1	-2	8	0	-4
CC1CN(c2ccc([N+](=O)[O-])cc2Cl)CCN1 (centres undefined)	-5	-11	-3	0	2	14
Cc1ccc(C(=O)N/C(=C\Cl)P(=O)(c2ccccc2)c2ccccc2)cc1	1	-5	-3	1	1	-13
CC(C)(C)c1ccc(CSc2cnn(C(C)(C)C)c(=O)c2Cl)cc1	-12	11	12	-4	12	28*
COc1cc(C(O)CNC(C)C)cc(F)c1OC (centres undefined)	1	0	1	20	0	9
O=C(Nc1ccc(C(F)(F)F)cc1)OC1CN2CCC1CC2 (centres undefined)	-7	-5	-16	-20	4	6
CCOP(=O)(OCC)c1ccc(OP(=O)(c2cccc([N+](=O)[O-])c2)c2cccc([N+](=O)[O-])c2)cc1	11	-10	1	21	1	-3
COc1cccc(C(c2nnnn2-c2ccc3c(c2)OCCO3)N2CCC(n3c(=O)[nH]c4ccccc43)CC2)c1OC (centres undefined)	-10	13	30*	-10	23	15
C(#CCN1CCCCC1)CN1CCCCC1	-6	2	1	-4	1	1
CN(C)C1C(=O)C(C(N)=O)=C(O)C2(O)C(=O)C3=C(O)c4c(O)cccc4C(C)(O)C3C(O)C12 (centres undefined)	-1	12	1	-2	-3	-3
O=C(c1ccc2c(c1)OCO2)C1CCCN(CC2CCCCC2)C1 (centres undefined)	-11	41*	-11	-24	0	8
C[N+](C)(C)c1ccccc1	-17	-6	52*	1	2	-1
SMILES	CHRM5 PAM	CHRM4 antagonist	CHRM5 agonist	CHRM4 PAM	M4 ag	CHRM5 antagonist
COc1ccc(C(=O)C2CCCN(C3CSCCSC3)C2)cc1OC (centres undefined)	-16	39*	-19	-27	2	9
CC1CCCN(c2ccc(C(=O)N3CCC4(CC3)OCCO4)cc2[N+](=O)[O-])C1 (centres undefined)	6	-7	-2	-2	2	-4
O=C1CCCN1CC#CCN1CCCC1	-15	81*	103*	-19	84*	95*
CC1C(c2cccs2)=[N+]([O-])C(C)(C(=O)c2ccc(Cl)cc2)N1O (centres undefined)	5	-8	-10	8	0	-8
CN1CCCC(C(O)(c2ccccc2)c2ccccc2)C1 (centres undefined)	-14	-11	-20	-18	1	-2
COC1CC2C=C(C)C=CC=CC(=O)NC(c3ccccc3)CC=CCCC(O)CC(=O)C2=C1O (centres undefined)	-20	87*	16	-14	21	54*
CCOC(=O)c1ccc(NC(=O)N2C[C@@H]3C[C@@H](C2)c2cccc(=O)n2C3)cc1	-9	69*	-1	-14	0	3
N[C@@H](Cc1ccccc1)C(=O)N1C[C@H]2C[C@@H](C1)c1cccc(=O)n1C2	-17	92*	-3	-16	0	6
O=C1NC(=O)C(=Cc2ccc(-c3ccc(Cl)cc3)o2)C(=O)N1	22*	-4	-2	17	1	-12
c1ccc2c(CN3CCCCCCC3)c[nH]c2c1	-4	32*	-4	-22	0	6
O=c1[nH]c(=S)n(-c2ccccc2)c(O)c1/C=N/N1CCCCC1c1cccnc1 (centres undefined)	-2	-1	5	11	2	3
C[C@]12CCC(=O)C=C1CCC1C2CC[C@@]2(C)C1CC[C@]2(C)O (some centres undefined)	-11	1	0	-6	6	18
c1ccc(-c2ccc3c(c2)CNCc2cnnn2-3)cc1	0	-1	1	-3	2	-1
NC(Cc1ccccc1)c1nn[nH]n1 (centres undefined)	-11	-2	-2	0	0	30*
CC(=O)C1C2c3ccccc3OC1(C)N=c1s/c(=C/c3cn(C)nc3C)c(=O)n12 (centres undefined)	1	-3	0	1	1	-3
C[N+](C)(N)CCOC(=O)C(O)(c1ccccc1)C1CCCCC1 (centres undefined)	-30	99*	-20	-15	1	99*
Cc1ccc(C(O)(c2ccc(C)c(C)c2)C2CN3CCC2CC3)cc1C (centres undefined)	-9	0	-5	-2	4	14
